{"source": "ChEMBL document CHEMBL4622914", "about": "“Development of a bioavailable boron-containing PI-103 Bioisostere, PI-103BE” (Bioorg Med Chem Lett, 2020)", "key": {"A549": {"tested_on": "A549", "test": "Antiproliferative activity against human A549 cells assessed as reduction in cell viability incubated for 4 days by coulter counter method", "format": "functional, cell-based", "in_short": "(§1)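 Cancer cells were seeded at 50,000 per well in DMEM with 5% FBS. They were exposed to six compound doses for 4 days, with DMSO as vehicle control and a reference inhibitor as positive control. Cells were counted by Coulter counter. Survival ratio is treated cell number over vehicle cell number. IC50 was taken from dose–response curves. Triplicate experiments.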"}, "MDA-MB-231": {"tested_on": "MDA-MB-231", "test": "Antiproliferative activity against human MDA-MB-231 cells assessed as reduction in cell viability incubated for 4 days by coulter counter method", "format": "functional, cell-based", "in_short": "as §1"}, "HeLa": {"tested_on": "HeLa", "test": "Antiproliferative activity against human HeLa cells assessed as reduction in cell viability incubated for 4 days by coulter counter method", "format": "functional, cell-based", "in_short": "as §1"}, "CWR22R": {"tested_on": "CWR22R", "test": "Antiproliferative activity against human 22Rv1 cells assessed as reduction in cell viability incubated for 4 days by coulter counter method", "format": "functional, cell-based", "in_short": "as §1"}, "PC-3": {"tested_on": "PC-3", "test": "Antiproliferative activity against human PC3 cells assessed as reduction in cell viability incubated for 4 days by coulter counter method", "format": "functional, cell-based", "details": "PC-3, 96 h", "in_short": "(§2)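 Cells seeded at 50,000 per well in DMEM with 5% FBS, exposed to six concentrations of compound for 4 days; DMSO as vehicle control. Cell numbers counted on a Coulter counter; survival ratio = treated/vehicle cell count. IC50 taken from dose-response curves. Triplicate experiments, mean ± SD.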"}, "SK-OV-3": {"tested_on": "SK-OV-3", "test": "Antiproliferative activity against human SKOV3 cells assessed as reduction in cell viability incubated for 4 days by coulter counter method", "format": "functional, cell-based", "details": "SK-OV-3, 96 h", "in_short": "as §2"}, "[1]": {"test": "Stability of compound in cell culture medium assessed as compound hydrolysis measured after 0.5 hrs", "format": "physicochemical"}, "[2]": {"test": "Stability of compound in cell culture medium assessed as compound hydrolysis measured after 1 hr", "format": "physicochemical"}, "[3]": {"test": "Stability of compound in cell culture medium assessed as compound hydrolysis measured after 3 hrs", "format": "physicochemical"}, "[4]": {"test": "Stability of compound in cell culture medium assessed as compound hydrolysis measured after 8 hrs", "format": "physicochemical"}, "[5]": {"test": "Stability of compound in cell culture medium assessed as compound hydrolysis measured after 24 hrs", "format": "physicochemical"}, "[6]": {"test": "Drug concentration in ovariectomized nu/nu mouse plasma at 10 mg/kg, ip measured after 0.5 hrs by UHPLC-MS analysis", "format": "ADME, organism-based", "details": "female"}, "[7]": {"test": "Drug concentration in ovariectomized nu/nu mouse plasma at 10 mg/kg, ip measured after 1 hr by UHPLC-MS analysis", "format": "ADME, organism-based", "details": "female"}, "[8]": {"test": "Drug concentration in ovariectomized nu/nu mouse plasma at 10 mg/kg, ip measured after 3 hrs by UHPLC-MS analysis", "format": "ADME, organism-based", "details": "female"}, "[9]": {"test": "Drug concentration in ovariectomized nu/nu mouse plasma at 10 mg/kg, ip measured after 8 hrs by UHPLC-MS analysis", "format": "ADME, organism-based", "details": "female"}, "[10]": {"test": "Cmax in ovariectomized nu/nu mouse at 10 mg/kg, ip measured upto 24 hrs by UHPLC-MS analysis", "format": "ADME, organism-based", "parameters": "dose 10 mg/kg, route intraperitoneal", "details": "female, in vivo"}, "[11]": {"test": "Tmax in ovariectomized nu/nu mouse at 10 mg/kg, ip measured upto 24 hrs by UHPLC-MS analysis", "format": "ADME, organism-based", "details": "female, in vivo"}, "[12]": {"test": "Half life in ovariectomized nu/nu mouse at 10 mg/kg, ip measured upto 24 hrs by UHPLC-MS analysis", "format": "ADME, organism-based", "details": "female, in vivo", "in_short": "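Female ovariectomized Nu/Nu mice, 4–6 weeks old, received a single 10 mg/kg i.p. dose as an ethanol solution. Blood was drawn from the orbital sinus at 0.5, 1, 3, 8 and 24 h, one sampling per group, into EDTA. Plasma was spun at 4 °C and stored at −80 °C. Parent and metabolites were quantified by C18 UHPLC–TSQ Vantage MS/MS.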"}, "[13]": {"test": "AUC in ovariectomized nu/nu mouse at 10 mg/kg, ip measured upto 24 hrs by UHPLC-MS analysis", "format": "ADME, organism-based", "parameters": "dose 10 mg/kg, time < 24 hr, route intraperitoneal", "details": "female, in vivo"}}}
{"smiles": "Oc1cccc(-c2nc(N3CCOCC3)c3oc4ncccc4c3n2)c1", "note": "[PI-103]", "values": [{"measurement": "IC50", "setting": "A549; A549, 96 h", "result": 180, "unit": "nM"}, {"measurement": "IC50", "setting": "MDA-MB-231; MDA-MB-231, 96 h", "result": 140, "unit": "nM"}, {"measurement": "IC50", "setting": "HeLa; 96 h", "result": 160, "unit": "nM"}, {"measurement": "IC50", "setting": "CWR22R; 22Rv1, 96 h", "result": 100, "unit": "nM"}, {"measurement": "IC50", "setting": "PC-3", "result": 170, "unit": "nM"}, {"measurement": "IC50", "setting": "SK-OV-3", "result": 110, "unit": "nM"}, {"measurement": "Drug degradation", "setting": "[1]", "result": 0.05, "unit": "µM"}, {"measurement": "Drug degradation", "setting": "[2]", "result": 0.08, "unit": "µM"}, {"measurement": "Drug degradation", "setting": "[3]", "result": 0.12, "unit": "µM"}, {"measurement": "Drug degradation", "setting": "[4]", "result": 0.12, "unit": "µM"}, {"measurement": "Drug degradation", "setting": "[5]", "result": 0.14, "unit": "µM"}, {"measurement": "concentration at 0.5 h", "setting": "[6]", "result": 0.1, "unit": "ng/mL"}, {"measurement": "concentration at 1 h", "setting": "[7]", "result": 1.4, "unit": "ng/mL"}, {"measurement": "concentration at 3 h", "setting": "[8]", "result": 1, "unit": "ng/mL"}, {"measurement": "concentration at 8 h", "setting": "[9]", "result": 0.3, "unit": "ng/mL"}, {"measurement": "Cmax", "setting": "[10]", "result": 1.4, "unit": "ng/mL"}, {"measurement": "Tmax", "setting": "[11]", "result": 1, "unit": "h"}, {"measurement": "half-life", "setting": "[12]", "result": 2, "unit": "h"}, {"measurement": "AUC at 24 h", "setting": "[13]", "result": 9.7, "unit": "ng·h/mL"}]}
{"smiles": "OB(O)c1cccc(-c2nc(N3CCOCC3)c3oc4ncccc4c3n2)c1", "values": [{"measurement": "Activity", "setting": "A549", "result": "Dose-dependent effect"}, {"measurement": "Activity", "setting": "MDA-MB-231", "result": "Dose-dependent effect"}, {"measurement": "Activity", "setting": "HeLa", "result": "Dose-dependent effect"}, {"measurement": "Activity", "setting": "CWR22R", "result": "Dose-dependent effect"}, {"measurement": "Drug degradation", "setting": "[1]", "result": 2.39, "unit": "µM"}, {"measurement": "Drug degradation", "setting": "[2]", "result": 3.08, "unit": "µM"}, {"measurement": "Drug degradation", "setting": "[3]", "result": 3.52, "unit": "µM"}, {"measurement": "Drug degradation", "setting": "[4]", "result": 3.55, "unit": "µM"}, {"measurement": "Drug degradation", "setting": "[5]", "result": 3.53, "unit": "µM"}]}
